≈ marks a conversion by molar mass, not a printed value.
Experiments:
Hepatitis B virus [1] = experiment: Antiviral activity against HBV infected in HepDE19 cells assessed as inhibition of HBV DNA; type: functional, organism-based
Procedure, shortened: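 HepDE19 cells (HepG2-derived, HBV genotype D ayw, Tet-off CMV) seeded at 50,000 cells/well with tetracycline 1 μg/mL overnight. Next day switched to tet-free medium for 4 h, then given compound from 10 μM in a ½-log 8-point series, in duplicate, 0.5% DMSO final. After 7 days at 37 °C, intracellular rcDNA was read by bDNA. EC50 from a 4-parameter fit vs DMSO wells; mean of ≥2 experiments.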

[2] = Aqueous solubility of compound at pH 7.4; type: physicochemical; details: buffer
Procedure, shortened: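 A 10 mM DMSO stock was diluted into PBS pH 7.4 to 200 μM compound, 2% DMSO final, and shaken 18–24 h at 22 °C. Samples were filtered by centrifugation and the filtrate quantified by UPLC-UV/MS against a standard curve of 4–200 μM in DMSO.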

in vitro [3] = details: human, liver microsomes
in vitro [4] = details: CD-1, mouse, liver microsomes
[5] = AUC (0-infinity) in CD-1 mouse at 10 mg/kg, po; type: ADME, organism-based; design: time infinity, dose 10 mg/kg, route po; details: in vivo
Procedure, shortened: (§1)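 Female CD-1 mice were dosed 2.0 mg/kg IV or 10 mg/kg PO in 40% PEG400/5% EtOH/55% water. Serial blood was taken at 5 min (IV), 15 min (PO), 30 min, and 2, 4, 8, 12 and 24 h into K2EDTA, and plasma was prepared. Plasma levels were measured by LC-MS/MS against spiked plasma standards of 0.5–8000 ng/mL. Parameters came from non-compartmental analysis.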

[6] = Cmax in CD-1 mouse at 10 mg/kg, po; type: ADME, organism-based; design: dose 10 mg/kg, route po; details: in vivo; procedure, shortened: as §1
[7] = Half life in CD-1 mouse at 10 mg/kg, po or 2 mg/kg, iv; type: ADME, organism-based; details: in vivo; procedure, shortened: as §1
Hepatitis B virus [8] = experiment: Antiviral activity against HBV infected in NOD.CB17-Prkdc-scid/J hydrodynamic injection mouse model expressing HBV genotype D assessed as log reduction in HBV DNA at 10 mg/kg,po QD for 7 days by qPCR method relative to control; type: functional; details: time 7 day
Procedure, shortened: (§2)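 Six-week-old female NOD.CB17-Prkdcscid/J mice received an HBV plasmid by hydrodynamic tail-vein injection (1.6 mL within 5 s). Seven days after injection (day 0), oral gavage dosing began at 3, 10 or 30 mg/kg once or twice daily; controls received vehicle by gavage. Serum was taken on day 0 (predose) and day 7, and HBV DNA was measured in total extracted nucleic acid by qPCR.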

Hepatitis B virus [9] = experiment: Antiviral activity against HBV infected in NOD.CB17-Prkdc-scid/J hydrodynamic injection mouse model expressing HBV genotype D assessed as log reduction in HBV DNA at 30 mg/kg,po QD for 7 days by qPCR method relative to control; type: functional; details: time 7 day; procedure, shortened: as §2
Hepatitis B virus [10] = experiment: Antiviral activity against HBV infected in NOD.CB17-Prkdc-scid/J hydrodynamic injection mouse model expressing HBV genotype D assessed as log reduction in HBV DNA at 3 mg/kg,po QD for 7 days by qPCR method relative to control; type: functional; details: time 7 day; procedure, shortened: as §2
[11] = Cytotoxicity against human HepDE19 cells assessed as reduction in cell viability upto 25 uM; type: toxicity, cell-based; details: hepde19, 25 µM
Procedure, shortened: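 Run on HepDE19 replicate plates seeded at 5,000 cells/well after tetracycline removal. Cells were exposed to compound for 4 days at 37 °C, 5% CO2. Viability was read as intracellular ATP by CellTiter-Glo luminescence, expressed as % of DMSO controls. CC50 came from a 4-parameter curve fit, as the mean of ≥2 experiments.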

[12] = Metabolic stability in human liver microsomes assessed as half life at 0.3 uM and measured upto 1 hrs; type: ADME, Microsome
Procedure, shortened: (§3)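 Compound at 0.3 μM final was incubated with human or mouse liver microsomes at 0.5 mg/mL in 100 mM potassium phosphate pH 7.4 with 1 mM NADPH at 37 °C. T1/2 = ln(2)/k. CLint = (0.693/t1/2)/0.5 mg/mL microsomal protein.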

[13] = Metabolic stability in CD-1 mouse liver microsomes assessed as half life at 0.3 uM and measured upto 1 hrs; type: ADME, Microsome; procedure, shortened: as §3
[14] = Metabolic stability in human liver microsomes assessed as parent compound remaining at 0.3 uM and measured after 1 hrs; type: ADME, Microsome; details: read-out: Stability
[15] = Metabolic stability in CD-1 mouse liver microsomes assessed as parent compound remaining at 0.3 uM and measured after 1 hrs; type: ADME, Microsome; details: read-out: Stability
Hepatitis B virus [16] = experiment: Antiviral activity against HBV infected in NOD.CB17-Prkdc-scid/J hydrodynamic injection mouse model expressing HBV genotype D assessed as log reduction in HBV DNA at 3 mg/kg,po BID for 7 days by qPCR method relative to control; type: functional; details: time 7 day; procedure, shortened: as §2
Hepatitis B virus [17] = experiment: Antiviral activity against HBV infected in NOD.CB17-Prkdc-scid/J hydrodynamic injection mouse model expressing HBV genotype D assessed as log reduction in HBV DNA at 10 mg/kg,po BID for 7 days by qPCR method relative to control; type: functional; details: time 7 day; procedure, shortened: as §2
Hepatitis B virus [18] = experiment: Antiviral activity against HBV infected in NOD.CB17-Prkdc-scid/J hydrodynamic injection mouse model expressing HBV genotype D assessed as log reduction in HBV DNA at 30 mg/kg,po BID for 7 days by qPCR method relative to control; type: functional; details: time 7 day; procedure, shortened: as §2
Hepatitis B virus [19] = experiment: Antiviral activity against HBV infected in NOD.CB17-Prkdc-scid/J hydrodynamic injection mouse model expressing HBV genotype D assessed as log reduction in HBV DNA at 100 mg/kg,po QD for 7 days by qPCR method relative to control; type: functional; details: time 7 day

Row | SMILES | EC50 (Hepatitis B virus [1]) [nM] | solubility [2] [µM] | microsomal CLint at 1 h, 0.3 µM (in vitro [3]) [µL/min/mg] | microsomal CLint at 1 h, 0.3 µM (in vitro [4]) [µL/min/mg] | AUC [5] [ng·h/mL] | Cmax [6] [ng/mL] | half-life [7] [h] | other results
1 | Cn1cnc(COC(=O)N[C@H]2CCc3c2c(Cl)n(C)c3C(=O)Nc2ccc(F)c(Cl)c2)n1 | 13 | 5 (≈ 2.41 µg/mL) | 8.8 | 33.8 | – | – | – | –
2 | Cn1cc2c(c1C(=O)Nc1ccc(F)c(Cl)c1)CC[C@@H]2NC(=O)OCc1nc[nH]n1 | 50 | 23 (≈ 9.96 µg/mL) | 4.1 | 12.3 | 40700 | 3860 | 4.8 | log(activity) (Hepatitis B virus [8]): 0.6
3 | Cn1cc(COC(=O)N[C@H]2CCc3c2cn(C)c3C(=O)Nc2ccc(F)c(Cl)c2)nn1 | 52 | < 4 | 24.4 | 38.4 | – | – | – | –
4 | Cn1cnc(COC(=O)N[C@H]2CCc3c2c(Br)n(C)c3C(=O)Nc2ccc(F)c(Cl)c2)n1 | 12 | < 4 | 8.5 | 31.4 | – | – | – | –
5 | Cn1cc2c(c1C(=O)Nc1ccc(F)c(Cl)c1)CC[C@@H]2NC(=O)OCc1c[nH]nn1 | 57 | 10 (≈ 4.33 µg/mL) | 7.9 | 21.6 | 60600 | 4530 | 5.8 | log(activity) (Hepatitis B virus [9]): 2; log(activity) (Hepatitis B virus [10]): 0.8; log(activity) (Hepatitis B virus [8]): 1.5
6 | Cn1cnc(COC(=O)N[C@@H]2CCc3c2cn(C)c3C(=O)Nc2ccc(F)c(Cl)c2)n1 | 3500 | – | – | – | – | – | – | Activity [11]: Non-Toxic
7 | CCOC(=O)C1=C(CN2CCOCC2)NC(c2nccs2)=NC1c1ccc(F)cc1Br (stereo unspecified) | 110 | – | – | – | – | – | – | –
8 | Cc1c2c(c(C(=O)Nc3ccc(F)c(Cl)c3)n1C)CC[C@@H]2NC(=O)OCc1ncn(C)n1 | 114 | 5 (≈ 2.3 µg/mL) | 12.7 | 52.8 | – | – | – | –
9 | Cn1cnc(COC(=O)N[C@H]2CCc3c2cn(C)c3C(=O)Nc2ccc(F)c(Cl)c2)n1 | 52 | 24 (≈ 10.7 µg/mL) | 5.4 | 12.2 | 46700 | 4270 | 2.6 | half-life at 0.3 µM [12]: 4.27 h; half-life at 0.3 µM [13]: 1.9 h; remaining at 1 h, 0.3 µM [14]: 87%; remaining at 1 h, 0.3 µM [15]: 81%; log(activity) (Hepatitis B virus [16]): 0.8; log(activity) (Hepatitis B virus [17]): 1.9; log(activity) (Hepatitis B virus [18]): 2.5; log(activity) (Hepatitis B virus [9]): 1.8; Activity [11]: Non-Toxic
10 | O=C(NCc1cnc(C(F)(F)F)s1)c1ccc2c(c1)NC(=O)c1ccccc1S2(=O)=O [VEBICORVIR] | 250 | – | – | – | – | – | – | –
11 | COC(=O)C1=C(CN2CCOC[C@H]2C(=O)O)NC(c2nccs2)=N[C@H]1c1ccc(F)cc1Br | 50 | – | – | – | – | – | – | –
12 | C[C@H](NS(=O)(=O)c1cc(C(=O)Nc2ccc(F)c(C#N)c2)n(C)c1)C(F)(F)F [BERSACAPAVIR] | 45 | – | – | – | – | – | – | –
13 | Cn1c(Cl)c2c(c1C(=O)Nc1ccc(F)c(Cl)c1)CC[C@@H]2NC(=O)OCc1nc[nH]n1 | 11 | < 4 | 8.6 | 29.7 | – | – | – | –
14 | Cn1cnc(COC(=O)N[C@H]2CCc3c(C(=O)Nc4ccc(F)c(Cl)c4)ccc(F)c32)n1 | 77 | – | 6.2 | 20.6 | 9870 | 1610 | 2.5 | half-life at 0.3 µM [12]: 3.22 h; half-life at 0.3 µM [13]: 1.23 h; remaining at 1 h, 0.3 µM [14]: 83%; remaining at 1 h, 0.3 µM [15]: 56%; log(activity) (Hepatitis B virus [17]): 0.6; log(activity) (Hepatitis B virus [18]): 2.1; log(activity) (Hepatitis B virus [19]): 1
15 | O=C(Nc1cc(F)c(F)c(F)c1)c1ccc(F)c(S(=O)(=O)N2CCC(O)CC2)c1 | 650 | – | – | – | – | – | – | –
16 | Cn1c(Cl)c2c(c1C(=O)Nc1ccc(F)c(Cl)c1)CC[C@@H]2NC(=O)OCc1c[nH]nn1 | 14 | < 4 | 11.2 | 20.2 | 30600 | 2510 | 3.5 | –

From ChEMBL document CHEMBL5104109, “The identification of highly efficacious functionalised tetrahydrocyclopenta[c]pyrroles as inhibitors of HBV viral replication through modulation of HBV capsid assembly” (RSC Med Chem, 2022)
